Our source for the Ki and ED values is ChEMBL document CHEMBL4190389, “Synthesis and activity of di- or trisubstituted N-(phenoxyalkyl)- or N-{2-[2-(phenoxy)ethoxy]ethyl}piperazine derivatives on the central nervous system” (Bioorg Med Chem Lett, 2018).

Assay [1] concerns the target T1, Adrenergic receptor alpha-1 (Rattus norvegicus, UniProt P15823+P23944+P43140).
T1 sequence (P15823 whole entry): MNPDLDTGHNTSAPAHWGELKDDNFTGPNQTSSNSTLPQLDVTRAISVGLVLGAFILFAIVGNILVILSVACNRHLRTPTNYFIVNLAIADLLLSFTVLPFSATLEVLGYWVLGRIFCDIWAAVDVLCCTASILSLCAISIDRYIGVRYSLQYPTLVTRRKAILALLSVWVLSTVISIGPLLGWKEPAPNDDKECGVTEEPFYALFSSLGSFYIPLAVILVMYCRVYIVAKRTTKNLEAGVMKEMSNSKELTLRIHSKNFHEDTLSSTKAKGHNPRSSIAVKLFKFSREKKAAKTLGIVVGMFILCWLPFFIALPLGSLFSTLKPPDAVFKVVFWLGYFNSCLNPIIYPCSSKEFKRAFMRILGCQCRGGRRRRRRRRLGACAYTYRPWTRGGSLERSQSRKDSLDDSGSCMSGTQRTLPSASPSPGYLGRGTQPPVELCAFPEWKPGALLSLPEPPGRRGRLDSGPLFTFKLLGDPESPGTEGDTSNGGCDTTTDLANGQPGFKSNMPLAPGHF
T1 sequence (P23944 whole entry): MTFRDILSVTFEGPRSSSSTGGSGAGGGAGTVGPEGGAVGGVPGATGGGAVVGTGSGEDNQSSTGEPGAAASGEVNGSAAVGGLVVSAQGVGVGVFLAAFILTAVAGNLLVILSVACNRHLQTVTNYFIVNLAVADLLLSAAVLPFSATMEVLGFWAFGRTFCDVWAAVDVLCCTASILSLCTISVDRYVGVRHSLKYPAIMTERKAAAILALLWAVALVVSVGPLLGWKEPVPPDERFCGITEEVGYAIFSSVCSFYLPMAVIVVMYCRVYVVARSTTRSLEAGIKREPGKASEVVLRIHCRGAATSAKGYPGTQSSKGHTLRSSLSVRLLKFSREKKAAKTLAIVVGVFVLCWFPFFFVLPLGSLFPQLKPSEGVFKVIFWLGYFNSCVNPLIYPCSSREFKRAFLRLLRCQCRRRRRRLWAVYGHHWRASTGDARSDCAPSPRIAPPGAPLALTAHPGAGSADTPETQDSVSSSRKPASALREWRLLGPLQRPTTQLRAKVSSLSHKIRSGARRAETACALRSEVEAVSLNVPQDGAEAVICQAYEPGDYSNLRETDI
T1 sequence (P43140 whole entry): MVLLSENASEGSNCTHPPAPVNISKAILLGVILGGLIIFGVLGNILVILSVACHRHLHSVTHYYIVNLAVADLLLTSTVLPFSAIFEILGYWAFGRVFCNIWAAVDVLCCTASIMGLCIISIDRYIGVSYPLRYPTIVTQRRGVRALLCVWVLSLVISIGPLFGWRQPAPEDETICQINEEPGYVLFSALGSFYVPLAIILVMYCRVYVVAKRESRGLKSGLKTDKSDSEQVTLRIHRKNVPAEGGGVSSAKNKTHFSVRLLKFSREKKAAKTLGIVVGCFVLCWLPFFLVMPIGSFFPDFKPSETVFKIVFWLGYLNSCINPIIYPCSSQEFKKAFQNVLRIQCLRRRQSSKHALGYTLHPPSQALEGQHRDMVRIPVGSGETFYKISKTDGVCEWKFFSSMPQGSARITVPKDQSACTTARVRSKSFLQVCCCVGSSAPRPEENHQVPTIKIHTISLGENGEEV
In words: Displacement of [3H]-prazosin from Wistar rat cerebral cortex membranes alpha1 adrenoceptor by liquid scintillation counting method. Set-up: species or system Membrane.

For another assay, the system named is Rattus norvegicus. The assay can be described thus: Antidepressant-like activity in ip dosed Wistar rat assessed as decrease in immobility time administered 45 mins prior to test measured for last 4 mins of 6 mins observation by forced swim test (reference value: 153.9 to 201.9 secs). The class given is functional.
For assay [2], the system named is Mus musculus. The assay can be described thus: Antidepressant-like activity in ip dosed Albino Swiss CD-1 mouse assessed as decrease in immobility time administered […] prior to test measured for last 4 mins of 6 mins observation by forced swim test (reference value: 153.9 to 201.9 secs). It counts as functional.
For assay [3], the system named is Mus musculus. The assay can be described thus: Anxiolytic-like activity in ip dosed Albino Swiss CD-1 mouse assessed as increase in number of punished crossings administered for 30 mins prior to test measured for 1 min by four-plate test. It counts as functional. Put shortly:
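Four-plate test in mice, i.p., 30 min before test; vehicle 0.9% NaCl; doses 1.25–10 mg/kg; number of punished crossings counted; mean ± SEM, n = 8–10 mice per group; ANOVA F statistics.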

As a reminder, the Ki is the dissociation constant of the complex between target and ligand, obtained from inhibition or displacement. Read a low Ki as higher affinity. Turning to `COc1ccccc1N1CCN(CCOCCOc2c(C)cccc2C)CC1.Cl`, in assay [1], the Ki turned out to be 0.023 µM. For the same compound, the ED in the assay with Rattus norvegicus worked out at 5 mg/kg; in the assay on Mus musculus [2], 2.5 mg/kg; in the assay with Mus musculus [3] it was 2.5 mg/kg.
